The results in this text go back to paper PMC10527948 (European journal of pharmacology, 2023).

Data set [1] has as its system primary astrocytes. Description: Morphometric analysis of GFAP-immunostained astrocytes. In kind it is cell-based, rat. Conditions: 24 hours. A digest of the protocol: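 Astrocytes on PLL-coated coverslips treated with inhibitor for 24 h, then prefixed in 4% PFA and blocked in 5% BSA. Stained with rabbit anti-GFAP (1:500), Alexa-555 secondary, and DAPI. Confocal images analysed in ImageJ for cell area and shape descriptors. Mean ± SE from ≥ 22 cells in 3 random fields, ≥ 2 cultures.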

The test system of data set [2] is primary astrocytes. Description: Cell proliferation by double Ki67/DAPI fluorescence staining. In kind it is cell-based, rat. Conditions: 24 hours.
Data set [3] has as its target T1, membrane-bound ecto-5`-nucleotidase/CD73 (Rattus norvegicus, UniProt P21588).
T1 sequence (P21588 29-576): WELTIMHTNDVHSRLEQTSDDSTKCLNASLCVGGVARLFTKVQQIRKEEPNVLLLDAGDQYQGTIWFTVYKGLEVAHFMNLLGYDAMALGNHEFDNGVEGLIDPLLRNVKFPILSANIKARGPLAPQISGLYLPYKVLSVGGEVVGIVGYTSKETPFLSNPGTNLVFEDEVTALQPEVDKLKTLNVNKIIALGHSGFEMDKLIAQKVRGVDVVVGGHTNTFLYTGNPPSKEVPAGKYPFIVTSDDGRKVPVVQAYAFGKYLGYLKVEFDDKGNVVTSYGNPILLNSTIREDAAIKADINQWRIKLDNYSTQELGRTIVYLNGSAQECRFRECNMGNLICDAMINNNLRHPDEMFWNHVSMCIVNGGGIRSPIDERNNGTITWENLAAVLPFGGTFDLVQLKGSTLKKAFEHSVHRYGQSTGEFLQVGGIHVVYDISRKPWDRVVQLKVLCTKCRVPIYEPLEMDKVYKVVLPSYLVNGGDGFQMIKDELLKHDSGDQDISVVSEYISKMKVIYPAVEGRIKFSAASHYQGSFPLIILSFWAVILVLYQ
Description: Ecto-5`-nucleotidase/CD73 enzyme assay. Format: biochemical. To be noted: for IC50: Dixon linearization, control primary astrocytes, 1.0 mM AMP; for % inhibition at indicated concentration: value in brackets in the Ki column, concentration not given. The method in brief: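 Confluent primary cortical astrocytes from 1-day-old male Wistar rat pups, washed in phosphate-free HEPES/bicarbonate saline, pH 7.4. 15 min preincubation with inhibitor (in water, 1×10−9 to 1×10−3 M); 1.0 mM AMP solution added, 30 min at 37°C; stopped with cold perchloric acid. Pi by malachite green at 620 nm, normalised to BCA protein.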

The subject of data set [4] is primary astrocytes. Description: Scratch wound migration assay. Format: cell-based, rat. Conditions: 1–100 μM; 8 and 24 hours.
The subject of data set [5] is primary astrocytes. Description: MTT assay of cell metabolic activity. Format: cell-based, rat. For orientation: Tetrazolium dyes change colour on reduction, which living cells bring about.
Data set [6] concerns the target T2, CD73 in reactive astrocytes (Rattus norvegicus, UniProt P21588).
T2 sequence (P21588 29-576): T1 sequence (P21588 29-576)
Description: CD73 enzyme assay in reactive astrocytes stimulated with TNFα or IL-1β. In kind it is biochemical. A digest of the protocol: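 Rat primary astrocytes exposed to TNF-α or IL-1β for 24 h, then assayed for AMP hydrolysis (Pi release by malachite green, per mg protein per min). Inhibitor tested at a single 50 μM concentration, or as a 1–250 μM series in cells given 0.1 μg/ml IL-1β. The series was fitted to a four-parameter sigmoid.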

A further data set concerns Lcn. Description: qRT-PCR of inflammatory gene expression in cytokine-treated astrocytes. Conditions: 100 ng/ml cytokine, 24 hours. In kind it is cell-based, rat. The method in brief:
(§1)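 Confluent rat primary astrocytes in 6-well plates treated with 100 ng/ml TNF-α or IL-1β for 24 h. Total RNA extracted with TRIzol, purity checked by OD260/280, then reverse-transcribed. Gene-specific primers used with Gapdh as internal control; quantified by the 2−ΔCt method, n = 3 separate determinations.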

The subject of a further data set is C3. The description is as above. In kind it is cell-based, rat. Conditions: 100 ng/ml cytokine, 24 hours. The method in brief:
as §1

The next data set relates to Nt5e. Description: qRT-PCR of gene expression in cytokine-treated astrocytes. Conditions: 100 ng/ml cytokine, 24 hours. Format: cell-based, rat. The method in brief:
as §1
In general terms: In qPCR the cycle at which signal appears reflects the starting amount.

What is called Ki is a measure of affinity in units of concentration, obtained from inhibition or displacement. As usually defined, the IC50 is the midpoint of a concentration-inhibition curve. A lower IC50 goes with higher potency. As usually defined, the % inhibition is the relative decrease from the control value, in per cent. A low value points to a weak effect. `Nc1ncnc2c1ncn2[C@@H]1O[C@H](COP(=O)(O)CP(=O)(O)O)[C@@H](O)[C@H]1O` [APCP, 5’-(α,β-methylene)diphosphate adenosine, reference compound]: in the data set on primary astrocytes [1] (100 μM), the “Area (μm^2)” value came to 3181.9 ± 607.2 μm^2, the Aspect ratio came out at 2.2 ± 0.2, the Circularity is 0.49 ± 0.03 and the Roundness was found to be 0.54 ± 0.07. This compound gave a Solidity in the data set on primary astrocytes [1] (100 μM) of 0.75 ± 0.04. The “effect on proliferation rate (Ki67+/DAPI+)” value in the data set on primary astrocytes [2] (indicated concentrations) was “no apparent effect”. Besides, in [3] (Cheng-Prusoff equation, Km for rat CD73 53.0 ± 4.1 μM), the Ki amounted to 0.132 ± 0.089 µM. Further, in data set [3], the IC50 was 2.63 ± 1.76 µM and the “% inhibition at indicated concentration” value is given as 18.6%.

As for `Cn1c(=O)n([C@@H]2O[C@H](COP(=O)(O)CP(=O)(O)O)[C@@H](O)[C@H]2O)cc/c1=N\OCc1ccc(Cl)cc1` [MRS4598], the “effect on astrocyte migration velocity (wound closure)” value in the data set on primary astrocytes [4] is recorded as “did not affect migration velocity of astrocytes, except at the highest tested concentration of 100 μM”. Moreover, in the data set with primary astrocytes [5] (1 μM, 24 hours), the “effect on formazan formation (MTT)” value is recorded as “no effect”. The “reduction of formazan formation (MTT)” value with primary astrocytes [5] (concentrations above 10 μM, 24 hours, no apparent concentration dependence) is listed as 40%. In the data set with primary astrocytes [5] (concentrations as low as 1 μM), the “cytotoxic effects on primary astrocytes” value is on record as “negligible cytotoxic effects”. In addition, in the data set on primary astrocytes [1] (10 μM), the “Area (μm^2)” value was determined as 3619.4 ± 552.5 μm^2, the Aspect ratio is on record as 2.3 ± 0.2, the Circularity is 0.55 ± 0.06 and the Roundness is 0.47 ± 0.04. In the data set on primary astrocytes [1] (10 μM), the Solidity was determined as 0.84 ± 0.04. For the same compound, in the data set on primary astrocytes [1] (100 μM), the “Area (μm^2)” value was 1861.8 ± 137.5 ^* μm^2, the Aspect ratio stood at 2.7 ± 0.2, the Circularity is 0.43 ± 0.03 and the Roundness turned out to be 0.42 ± 0.04. The Solidity in the data set with primary astrocytes [1] (100 μM) was 0.77 ± 0.02. Moreover, in [6] (50 μM, cells treated with TNFα or IL-1β for 24 hours), the “effect on CD73 catalytic activity in reactive astrocytes” value was “decreased the catalytic activity of CD73”. In data set [6] (astrocytes stimulated with 0.1 μg/ml IL-1β, 1–250 μM), this compound showed a 50% inhibitory concentration (IC50) of 5 ± 0.26 µM. Besides, the “effect on proliferation rate (Ki67+/DAPI+)” value in the data set on primary astrocytes [2] (50 μM and 100 μM, vs control (~22%), p < 0.05) is reported as “modest but significant decrease”. Besides, the “inhibition of CD73 activity at 1×10^−3 M” value in data set [3] (1×10^−3 M inhibitor) is “complete inhibition”. In [3], the IC50 was determined as 0.11 ± 0.08 µM and the “% inhibition at indicated concentration” value came to 53.4%.

On to “IL-1β: proinflammatory cytokine used to induce the reactive astrocyte phenotype”, for which the “Lcn mRNA abundance (fold-increase in respect to non-stimulated control)” value in the data set on Lcn was 24.22 ± 6.21 fold-increase. For the same compound, in the data set with C3, the “C3 mRNA abundance (fold-increase in respect to non-stimulated control)” value amounted to 3.13 ± 0.69 fold-increase.

Consider TNFα, for which, in the data set on Lcn, the “Lcn mRNA abundance (fold-increase in respect to non-stimulated control)” value is recorded as 49.04 ± 3.34 fold-increase. Further, the “C3 mRNA abundance (fold-increase in respect to non-stimulated control)” value with C3 amounted to 4.65 ± 2.29 fold-increase. In addition, in the data set with Nt5e, the “Nt5e mRNA abundance (fold-increase in respect to non-stimulated control)” value is 2.49 ± 0.33 fold-increase.
